From ChEMBL document CHEMBL4043184, “The design and synthesis of a novel compound of berberine and baicalein that inhibits the efficacy of lipid accumulation in 3T3-L1 adipocytes” (Bioorg Med Chem, 2017)
Active and inactive are the calls of the source. The rule behind the calls is not given here.

Assays:
[1] = system: 3T3-L1; assay: Inhibition of lipid accumulation in mouse 3T3L1 cells at 2.5 to 5 uM incubated for 48 hrs by Oil Red O staining based spectrophotometry; assay type: functional, cell-based
Method in brief: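 Mature 3T3-L1 adipocytes (IBMX/DEX/insulin-differentiated, day 10) after 48 h treatment fixed in 10% buffered formalin 30 min, stained with diluted Oil Red O 1 h at room temperature, washed with 60% isopropanol, dye eluted with isopropanol, absorbance read at 510 nm; expressed as percent intracellular lipid.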

[2] = system: 3T3-L1; assay: Inhibition of triglyceride content in mouse 3T3L1 cells at 2.5 uM incubated for 48 hrs by triglyceride GPO-POD assay; assay type: functional; conditions: 3T3-L1, 48 h
Method in brief: (§1)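 Differentiated 3T3-L1 adipocytes treated 0, 2.5 or 5 µM for 48 h; lysates heated 70 °C for 10 min, centrifuged, supernatant mixed with GPO-POD working reagent 10 min at 37 °C, absorbance at 550 nm. TG normalized to BCA protein; 0.1% DMSO controls; mean ± SD of ≥3 experiments.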

[3] = system: 3T3-L1; assay: Induction of Atgl mRNA expression in mouse 3T3L1 cells at 2.5 and 5 uM incubated for 48 hrs by qPCR method; assay type: functional, cell-based
Method in brief: (§2)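 Mature 3T3-L1 adipocytes (confluent cells induced 3 days with 0.5 mmol/L IBMX, 1.0 µmol/L DEX, 10 mg/L insulin, then insulin 2 days, used ~day 10) treated 0, 2.5 or 5 µM for 48 h. Total RNA extracted, qPCR, normalized to β-actin; DMSO 0.1% controls; mean ± SD, three independent experiments.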

[4] = system: 3T3-L1; assay: Inhibition of triglyceride content in mouse 3T3L1 cells at 5 uM incubated for 48 hrs by triglyceride GPO-POD assay; assay type: functional; conditions: 3T3-L1, 48 h; method in brief: as §1
[5] = system: 3T3-L1; assay: Suppression of lipogenesis associated gene expression in mouse 3T3L1 cells assessed as reduction in Srebp-1c mRNA expression incubated for 48 hrs by qPCR method; assay type: functional, cell-based; method in brief: as §2
[6] = system: 3T3-L1; assay: Cytotoxicity against mouse 3T3L1 cells assessed as reduction in cell viability incubated for 48 hrs by CCK8 assay; assay type: cell-based; conditions: for IC50: Mus musculus, 3T3-L1, 48 h; for Activity: mouse, 3t3-l1, 48 h
Method in brief: (§3)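 3T3-L1 preadipocytes (maintained in DMEM/10% calf serum, 37 °C, 5% CO2) seeded 5×10^3 cells/well in 96-well plates, grown 24 h, then exposed to 1.25–80 µM for 48 h; controls 0.1% DMSO. CCK8 added for 2 h at 37 °C, absorbance at 450 nm. IC50 by logit method; n = 6 plates, ≥3 experiments.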

[7] = system: 3T3-L1; assay: Suppression of lipogenesis associated gene expression in mouse 3T3L1 cells assessed as reduction in Scd1 mRNA expression at 2.5 and 5 uM incubated for 48 hrs by qPCR method; assay type: functional, cell-based; method in brief: as §2
[8] = system: 3T3-L1; assay: Effect on Hsl mRNA expression in mouse 3T3L1 cells at 2.5 and 5 uM incubated for 48 hrs by qPCR method; assay type: functional, cell-based; method in brief: as §2
[9] = system: 3T3-L1; assay: Induction of AMPK mRNA expression in mouse 3T3L1 cells at 5 uM incubated for 48 hrs by qPCR method; assay type: functional, cell-based; method in brief: as §2
[10] = system: 3T3-L1; assay: Cytotoxicity against mouse 3T3L1 cells assessed as reduction in cell viability at <5 uM incubated for 48 hrs by CCK8 assay; assay type: cell-based; conditions: 3t3-l1, 48 h; method in brief: as §3
[11] = system: 3T3-L1; assay: Suppression of lipogenesis associated gene expression in mouse 3T3L1 cells assessed as reduction in Fasn mRNA expression at 5 uM incubated for 48 hrs by qPCR method; assay type: functional, cell-based; method in brief: as §2
[12] = system: 3T3-L1; assay: Suppression of lipogenesis associated gene expression in mouse 3T3L1 cells assessed as reduction in Acc mRNA expression at 2.5 and 5 uM incubated for 48 hrs by qPCR method; assay type: functional, cell-based; method in brief: as §2
[13] = system: 3T3-L1; assay: Cytotoxicity against mouse 3T3L1 cells assessed as reduction in cell viability at 1.25 to 5 uM incubated for 48 hrs by CCK8 assay; assay type: cell-based; conditions: 3t3-l1, 48 h; method in brief: as §3
[14] = system: 3T3-L1; assay: Cytotoxicity against mouse 3T3L1 cells assessed as reduction in cell viability at >10 uM incubated for 48 hrs by CCK8 assay; assay type: cell-based; conditions: 3t3-l1, 48 h; method in brief: as §3
[15] = system: 3T3-L1; assay: Cytotoxicity against mouse 3T3L1 cells assessed as reduction in cell viability at […] incubated for 48 hrs by CCK8 assay; assay type: cell-based; conditions: 3t3-l1, 48 h
[16] = system: 3T3-L1; assay: Reduction in Hsl mRNA expression in mouse 3T3L1 cells at 2.5 uM incubated for 48 hrs by qPCR method; assay type: functional, cell-based; method in brief: as §2
[17] = system: 3T3-L1; assay: Cytotoxicity against mouse 3T3L1 cells assessed as reduction in cell viability at 20 uM incubated for 48 hrs by CCK8 assay; assay type: cell-based; conditions: 3t3-l1, 48 h; method in brief: as §3

| SMILES | inhibition [1] | inhibition at 2.5 µM [2] | Activity [3] | inhibition at 5 µM [4] | inhibition [5] | IC50 [6] | Activity [6] | inhibition [7] | Activity [8] | Activity [9] | Activity [10] | inhibition [11] | inhibition [12] | Activity [13] | Activity [14] | Activity [15] | Activity [16] | Activity [17] |
| --- | --- | --- | --- | --- | --- | --- | --- | --- | --- | --- | --- | --- | --- | --- | --- | --- | --- | --- |
| COc1ccc2cc3[n+](cc2c1OCCCCCCOc1c(O)cc2oc(-c4ccccc4)cc(=O)c2c1O)CCc1cc2c(cc1-3)OCO2 | Active | 27.3% | Active | 37.4% | Dose-dependent effect | 9.42 µM | Dose-dependent effect | Active | inactive | Active | Non-Toxic | Active | Active | – | – | – | – | – |
| O=c1cc(-c2ccccc2)oc2cc(O)c(O)c(O)c12 [BAICALEIN] | – | – | Active | – | Dose-dependent effect | 29.8 µM | Dose-dependent effect | Active | – | Active | – | Active | – | Non-Toxic | Toxic | Non-Toxic | Active | – |
| COc1ccc2cc3[n+](cc2c1OC)CCc1cc2c(cc1-3)OCO2 [BERBERINE] | – | – | Active | – | Dose-dependent effect | 21.8 µM | Dose-dependent effect | Active | – | – | – | Active | – | – | – | – | Active | 45% |
